# Entries after “also recorded” stand apart in the source; their conditions may differ. Read-outs that look alike come from different tables or passages of the source.
# How the values were obtained:
# yeast α-glucosidase = yeast α-glucosidase (Saccharomyces cerevisiae, UniProt P53341); test: Inhibition of yeast alpha-glucosidase activity; assay type: biochemical
# [1] = target: rat intestinal α-glucosidase; test: Inhibition of rat alpha-glucosidase activity; assay type: biochemical; conditions: for IC50 Rat α-glucosidase: 1 mM PNPG substrate, triplicate; for % inhibition of rat α-glucosidase: at 1.25 mg/ml
# [2] = target: T1, porcine pancreatic α-amylase (Sus scrofa, UniProt P00690); test: Inhibition of pancreatic alpha-amylase activity; assay type: biochemical
# T1 sequence (P00690 16-511): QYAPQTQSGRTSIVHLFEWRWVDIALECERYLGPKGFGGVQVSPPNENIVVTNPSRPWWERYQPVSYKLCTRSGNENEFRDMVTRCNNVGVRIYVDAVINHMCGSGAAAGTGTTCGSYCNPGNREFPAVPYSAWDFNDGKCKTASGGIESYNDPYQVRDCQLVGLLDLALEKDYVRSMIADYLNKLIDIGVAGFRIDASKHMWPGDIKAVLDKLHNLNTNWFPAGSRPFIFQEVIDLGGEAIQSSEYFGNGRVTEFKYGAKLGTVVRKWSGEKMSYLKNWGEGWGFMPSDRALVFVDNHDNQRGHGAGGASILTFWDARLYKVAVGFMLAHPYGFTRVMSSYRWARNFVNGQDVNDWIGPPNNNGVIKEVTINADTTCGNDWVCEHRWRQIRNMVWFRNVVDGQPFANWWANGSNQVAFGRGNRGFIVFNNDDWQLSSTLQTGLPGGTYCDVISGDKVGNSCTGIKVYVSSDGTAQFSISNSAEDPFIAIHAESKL
# [3] = test system: BT474 ductal carcinoma cells; test: MTT assay, BT474; assay type: cell-based; conditions: Homo sapiens, BT-474, 48 h, read-out: IC50 BT474
# How it was run: (§1)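 Cells grown in RPMI 1640 with 5% fetal calf serum at 37°C, 5% CO2. Seeded 5,000 cells per well, 24 h, then test compound in DMSO added (vehicle DMSO, or water for the reference drug), 48 h at 37°C. MTT solution (5 mg/ml) added for 4 h, medium removed, formazan dissolved in DMSO plus 0.1 mol/l glycine, A540 read. Run in quadruplicate.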
# [4] = test system: Chago K-1 bronchogenic carcinoma cells; test: MTT assay, Chago K-1; assay type: cell-based; conditions: Homo sapiens, ChaGo-K-1, 48 h, read-out: IC50 Chago-K1
# How it was run: as §1
# [5] = test system: Hep-G2 liver hepatoblastoma cells; test: MTT assay, Hep-G2; assay type: cell-based; conditions: Homo sapiens, HepG2, 48 h, read-out: IC50 Hep-G2
# How it was run: as §1
# [6] = test system: Kato-III gastric carcinoma cells; test: MTT assay, Kato-III; assay type: cell-based; conditions: Homo sapiens, 48 h, read-out: IC50 Kato-III
# How it was run: as §1
# [7] = test system: SW 620 colon adenocarcinoma cells; test: MTT assay, SW 620; assay type: cell-based; conditions: Homo sapiens, SW-620, 48 h, read-out: IC50 SW620
# How it was run: as §1
# [8] = test system: CCD-986SK skin fibroblast cells; test: MTT assay, normal skin fibroblast; assay type: cell-based, human
# How it was run: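 Culture medium was Dulbecco's modified Eagle's medium, 37°C, 5% CO2. Cells were seeded at 5,000 per well for 24 h and exposed to test compound in DMSO for 48 h at 37°C. MTT (5 mg/ml solution) was added for 4 h, medium was removed, formazan was dissolved in DMSO with 0.1 mol/l glycine, and A540 was read. Run in quadruplicate.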
# [9] = test system: WI-38 VA-13 subline 2RA lung fibroblast cells; test: MTT assay, normal lung fibroblast; assay type: cell-based, human
# How it was run: as §1
# [10] = test system: all tested cancer cell lines (BT474, Chago K-1, Hep-G2, Kato-III, SW 620); test: MTT assay, all tested cancer cell lines together; assay type: cell-based, human
# How it was run: as §1
# α-glucosidase = conditions: cited from earlier work
# α-amylase = conditions: cited from earlier work
# [11] = read-out: % inhibition of pancreatic α-amylase
# Chain of yeast α-glucosidase (P53341 whole entry): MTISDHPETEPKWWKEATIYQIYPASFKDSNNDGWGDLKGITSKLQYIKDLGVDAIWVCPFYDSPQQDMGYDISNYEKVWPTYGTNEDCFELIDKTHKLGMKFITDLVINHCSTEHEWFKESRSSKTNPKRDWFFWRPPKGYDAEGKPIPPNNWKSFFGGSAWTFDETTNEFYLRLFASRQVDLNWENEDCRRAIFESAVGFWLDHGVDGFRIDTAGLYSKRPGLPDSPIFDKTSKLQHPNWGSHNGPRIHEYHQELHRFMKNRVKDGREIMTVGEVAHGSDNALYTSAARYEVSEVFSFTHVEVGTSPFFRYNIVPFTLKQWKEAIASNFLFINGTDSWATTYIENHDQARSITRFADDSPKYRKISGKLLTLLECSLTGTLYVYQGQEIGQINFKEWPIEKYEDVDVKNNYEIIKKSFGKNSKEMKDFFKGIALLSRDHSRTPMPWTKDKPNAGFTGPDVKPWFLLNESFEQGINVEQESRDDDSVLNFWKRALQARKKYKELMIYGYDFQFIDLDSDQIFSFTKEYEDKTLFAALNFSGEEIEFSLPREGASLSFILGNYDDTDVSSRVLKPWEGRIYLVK
smiles,measurement,setting,value
"O=c1c2cc(O)c(O)cc2oc2cc(O)c([C@@H]3O[C@H](CO)[C@@H](O)[C@H](O)[C@H]3O)c(O)c12 [Mangiferin, 1,3,6,7-Tetrahydroxyxanthone C2-ß-D-glucoside]",inhibition at 2500 µg/mL,yeast α-glucosidase; read-out: % inhibition of yeast α-glucosidase,93.3%
same,IC50 Rat α-glucosidase,[1],433.3 µg/mL
same,IC50 Rat α-glucosidase,[1]; listed as mangiferin,430 µg/mL
same,% inhibition of rat α-glucosidase,[1],92.6%
same,IC50,[2],2480 µM
same,inhibition at 5000 µg/mL,[2]; [11],95.6%
same,IC50,[3],> 200 µg/mL
same,IC50,[4],> 200 µg/mL
same,IC50,[5],> 200 µg/mL
same,IC50,[6],> 200 µg/mL
same,IC50,[7],> 200 µg/mL
same,IC50,"[8]; Homo sapiens, CCD-986Sk, 48 h, read-out: IC50 CCD",> 200 µg/mL
same,effect on % survival of skin fibroblast normal cell line,"[8]; MTT, listed as mangiferin",tended to increase the survival; also recorded: increased % survival of skin fibroblast
same,IC50,"[9]; Homo sapiens, WI-38 VA13, 48 h, read-out: IC50 Wi-38",> 200 µg/mL
same,effect on survival of lung fibroblast normal cell line,"[9]; at high dose, MTT",tended to increase the survival
same,effect on % survival of tested cancer cells,[10],did not significantly affect % survival
same,effect on % survival of tested cancer cells,[10]; listed as mangiferin,did not show significantly toxicity
same,IC50 α-glucosidase,α-glucosidase,41.88 µg/mL
same,IC50 α-amylase,α-amylase,74.35 µg/mL
C[C@H]1O[C@H](O[C@H]2[C@H](O)[C@@H](O)[C@@H](O[C@H]3[C@H](O)[C@@H](O)C(O)O[C@@H]3CO)O[C@@H]2CO)[C@H](O)[C@@H](O)[C@@H]1N[C@H]1C=C(CO)[C@@H](O)[C@H](O)[C@H]1O (some centres unmarked) [Acarbose],% inhibition of yeast α-glucosidase,yeast α-glucosidase; at 40 mg/ml,73.9%
same,IC50 Rat α-glucosidase,[1],449.3 µg/mL
same,% inhibition of rat α-glucosidase,[1],58.7%
same,inhibition at 156 µg/mL,[2]; [11],73.9%

# Reference: PMC5288965 (Journal of Advanced Pharmaceutical Technology & Research, 2017)
